Columns and labels:
[1] = test system: Human immunodeficiency virus 1; assay: Antiviral activity against HIV1 isolate 057 expressing wild type reverse transcriptase gene by phenosense assay; assay type: functional, organism-based; details: Human immunodeficiency virus 1, isolate 057
Method in brief: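 In the PhenoSense recombinant virus assay, virus was tested against increasing drug concentrations. EC50 came from the inhibition curve and was compared with a drug-sensitive reference virus.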

[2] = test system: Human immunodeficiency virus 1; assay: Antiviral activity against HIV1 isolate 061 harboring reverse transcriptase M41L/D67N/K70R/M184V/L210W/T215Y/K219E mutant gene by phenosense assay; assay type: functional, organism-based; details: Human immunodeficiency virus 1, isolate 061
Method in brief: (§1)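 Recombinant-virus PhenoSense HIV assay run on a panel of 30 NRTI-resistant HIV-1 mutants and two wild-type viruses. Each virus is tested across increasing drug concentrations to give an inhibition curve and EC50. Fold change is the test recombinant EC50 divided by the EC50 of the drug-sensitive wild-type reference virus.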

[3] = test system: Human immunodeficiency virus 1; assay: Antiviral activity against HIV1 isolate 066 harboring reverse transcriptase 184V mutant gene by phenosense assay; assay type: functional, organism-based; details: Human immunodeficiency virus 1, isolate 066; method in brief: as §1
[4] = test system: Human immunodeficiency virus 1; assay: Antiviral activity against HIV1 isolate 067 harboring reverse transcriptase A62V/D67G/T69SVG/V75I/T215I mutant gene by phenosense assay; assay type: functional, organism-based; details: Human immunodeficiency virus 1, isolate 067; method in brief: as §1
[5] = test system: Human immunodeficiency virus 1; assay: Antiviral activity against HIV1 isolate 070 harboring reverse transcriptase 65R/S68G mutant gene by phenosense assay; assay type: functional, organism-based; details: Human immunodeficiency virus 1, isolate 070; method in brief: as §1
[6] = test system: Human immunodeficiency virus 1; assay: Antiviral activity against HIV1 isolate 071 harboring reverse transcriptase 65R/S68N/184V mutant gene by phenosense assay; assay type: functional, organism-based; details: Human immunodeficiency virus 1, isolate 071; method in brief: as §1
[7] = test system: Human immunodeficiency virus 1; assay: Antiviral activity against HIV1 isolate 153 harboring reverse transcriptase L74V mutant gene by phenosense assay; assay type: functional, organism-based; details: Human immunodeficiency virus 1, isolate 153; method in brief: as §1
[8] = test system: Human immunodeficiency virus 1; assay: Antiviral activity against HIV1 isolate 157 harboring reverse transcriptase L74V/M184V mutant gene by phenosense assay; assay type: functional, organism-based; details: Human immunodeficiency virus 1, isolate 157; method in brief: as §1
[9] = test system: Human immunodeficiency virus 1; assay: Antiviral activity against HIV1 isolate 160 harboring reverse transcriptase S68G/V75(I/T)/F77L/Y115F/F116Y /Q151M mutant gene by phenosense assay; assay type: functional, organism-based; details: Human immunodeficiency virus 1, isolate 160; method in brief: as §1
[10] = test system: Human immunodeficiency virus 1; assay: Antiviral activity against HIV1 isolate 162 harboring reverse transcriptase A62V/V75I/F77L/Y115F/F116Y/Q151M/M184V mutant gene by phenosense assay; assay type: functional, organism-based; details: Human immunodeficiency virus 1, isolate 162; method in brief: as §1
[11] = test system: Human immunodeficiency virus 1; assay: Antiviral activity against HIV1 isolate 185 harboring reverse transcriptase T215Y mutant gene by phenosense assay; assay type: functional, organism-based; details: Human immunodeficiency virus 1, isolate 185; method in brief: as §1
[12] = test system: Human immunodeficiency virus 1; assay: Antiviral activity against HIV1 isolate 215 harboring reverse transcriptase D67N/K70E mutant gene by phenosense assay; assay type: functional, organism-based; details: Human immunodeficiency virus 1, isolate 215
Method in brief: (§2)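 PhenoSense HIV recombinant virus assay: patient-derived HIV-1 with major NRTI resistance mutations tested against increasing drug concentrations to give inhibition curves. EC50 is the concentration giving 50% inhibition. Fold change is the test recombinant EC50 divided by the EC50 of a drug-sensitive wild-type reference virus. Panel of 30 NRTI-resistant isolates plus two wild-type viruses.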

[13] = test system: Human immunodeficiency virus 1; assay: Antiviral activity against HIV1 isolate 058 harboring reverse transcriptase M41L/D67N/K70R/L210W/T215F/K219Q mutant gene by phenosense assay relative to wild type; assay type: functional; method in brief: as §1
[14] = test system: Human immunodeficiency virus 1; assay: Antiviral activity against HIV1 isolate 060 harboring reverse transcriptase M41L/D67N/K70R/L210W/T215Y/K219E mutant gene by phenosense assay relative to wild type; assay type: functional; method in brief: as §1
[15] = test system: Human immunodeficiency virus 1; assay: Antiviral activity against HIV1 isolate 066 harboring reverse transcriptase 184V mutant gene by phenosense assay relative to wild type; assay type: functional; method in brief: as §1
[16] = test system: Human immunodeficiency virus 1; assay: Antiviral activity against HIV1 isolate 067 harboring reverse transcriptase A62V/D67G/T69SVG/V75I/T215I mutant gene by phenosense assay relative to wild type; assay type: functional; method in brief: as §1
[17] = test system: Human immunodeficiency virus 1; assay: Antiviral activity against HIV1 isolate 071 harboring reverse transcriptase 65R/S68N/184V mutant gene by phenosense assay relative to wild type; assay type: functional; method in brief: as §1
[18] = test system: Human immunodeficiency virus 1; assay: Antiviral activity against HIV1 isolate 180 harboring reverse transcriptase K65R mutant gene obtained as site-directed mutant of NL4-3 by phenosense assay relative to wild type; assay type: functional; method in brief: as §1
[19] = test system: Human immunodeficiency virus 1; assay: Antiviral activity against HIV1 isolate 185 harboring reverse transcriptase T215Y mutant gene by phenosense assay relative to wild type; assay type: functional; method in brief: as §1
[20] = test system: Human immunodeficiency virus 1; assay: Antiviral activity against HIV1 isolate 188 harboring reverse transcriptase T215Y/M184V mutant gene by phenosense assay relative to wild type; assay type: functional; method in brief: as §1
[21] = test system: Human immunodeficiency virus 1; assay: Antiviral activity against HIV1 isolate 192 harboring reverse transcriptase M41L/T215Y mutant gene by phenosense assay relative to wild type; assay type: functional; method in brief: as §1
[22] = test system: Human immunodeficiency virus 1; assay: Antiviral activity against HIV1 isolate 200 harboring reverse transcriptase M41L/L210W/T215Y mutant gene by phenosense assay relative to wild type; assay type: functional; method in brief: as §1
[23] = test system: Human immunodeficiency virus 1; assay: Antiviral activity against HIV1 isolate 201 harboring reverse transcriptase M41L/L210W/T215Y mutant gene by phenosense assay relative to wild type; assay type: functional; method in brief: as §2
[24] = test system: Human immunodeficiency virus 1; assay: Antiviral activity against HIV1 isolate 204 harboring reverse transcriptase M41L/L210W/T215Y/M184V mutant gene by phenosense assay relative to wild type; assay type: functional; method in brief: as §2
[25] = test system: Human immunodeficiency virus 1; assay: Antiviral activity against HIV1 isolate 211 harboring reverse transcriptase D67N/K70R/T215F/K219E/M184V mutant gene by phenosense assay relative to wild type; assay type: functional; method in brief: as §2
[26] = test system: Human immunodeficiency virus 1; assay: Antiviral activity against HIV1 isolate 212 harboring reverse transcriptase L210W/T215Y mutant gene by phenosense assay relative to wild type; assay type: functional; method in brief: as §2
[27] = test system: Human immunodeficiency virus 1; assay: Antiviral activity against HIV1 isolate 215 harboring reverse transcriptase D67N/K70E mutant gene by phenosense assay relative to wild type; assay type: functional; method in brief: as §2
[28] = test system: Human immunodeficiency virus 1; assay: Antiviral activity against HIV1 isolate 220 harboring reverse transcriptase K70E/M184V mutant gene by phenosense assay relative to wild type; assay type: functional; method in brief: as §2

## Cc1cn([C@H]2C=C[C@@H](CO)O2)c(=O)[nH]c1=O [STAVUDINE]
[1]
  EC50: 0.48 µM
[2]
  EC50: 2.4 µM
[3]
  EC50: 0.46 µM
[4]
  EC50: 6.4 µM
[5]
  EC50: 0.77 µM
[6]
  EC50: 0.59 µM
[7]
  EC50: 0.6 µM
[8]
  EC50: 0.42 µM
[9]
  EC50: 5.5 µM
[10]
  EC50: 4.2 µM
[11]
  EC50: 0.83 µM
[12]
  EC50: 0.56 µM
[13]
  fold change (FC): 3.7
[14]
  fold change (FC): 3.1
[15]
  fold change (FC): 0.77
[16]
  fold change (FC): 11
[17]
  fold change (FC): 0.99
[18]
  fold change (FC): 1.4
[19]
  fold change (FC): 1.4
[20]
  fold change (FC): 1.1
[21]
  fold change (FC): 1.4
[22]
  fold change (FC): 2.1
[23]
  fold change (FC): 1.8
[24]
  fold change (FC): 1.8
[25]
  fold change (FC): 1.3
[26]
  fold change (FC): 1.6
[27]
  fold change (FC): 0.94
[28]
  fold change (FC): 0.65

## Nc1nc(NC2CC2)c2ncn([C@H]3C=C[C@@H](CO)C3)c2n1 [ABACAVIR]
[1]
  EC50: 1.7 µM
[2]
  EC50: 22 µM
[3]
  EC50: 4.8 µM
[4]
  EC50: 33 µM
[5]
  EC50: 5.7 µM
[6]
  EC50: 12 µM
[7]
  EC50: 3.4 µM
[8]
  EC50: 9.2 µM
[9]
  EC50: 34 µM
[10]
  EC50: > 52 µM
[11]
  EC50: 3.7 µM
[12]
  EC50: 2.4 µM
[13]
  fold change (FC): 4.4
[14]
  fold change (FC): 4.7
[15]
  fold change (FC): 2.7
[16]
  fold change (FC): 18
[17]
  fold change (FC): 6.6
[18]
  fold change (FC): 2.6
[19]
  fold change (FC): 2.1
[20]
  fold change (FC): 4.3
[21]
  fold change (FC): 1.9
[22]
  fold change (FC): 2.8
[23]
  fold change (FC): 2.4
[24]
  fold change (FC): 5
[25]
  fold change (FC): 4.4
[26]
  fold change (FC): 2.1
[27]
  fold change (FC): 1.4
[28]
  fold change (FC): 5.9

## O=c1[nH]cnc2c1ncn2[C@H]1CC[C@@H](CO)O1 [DIDANOSINE]
[1]
  EC50: 5.6 µM
[2]
  EC50: 12 µM
[3]
  EC50: 7.6 µM
[4]
  EC50: 22 µM
[5]
  EC50: 9.2 µM
[6]
  EC50: 14 µM
[7]
  EC50: 8.9 µM
[8]
  EC50: 11 µM
[9]
  EC50: 63 µM
[10]
  EC50: 58 µM
[11]
  EC50: 6.3 µM
[12]
  EC50: 7.7 µM
[13]
  fold change (FC): 1.6
[14]
  fold change (FC): 1.5
[15]
  fold change (FC): 1.4
[16]
  fold change (FC): 4
[17]
  fold change (FC): 2.6
[18]
  fold change (FC): 2
[19]
  fold change (FC): 1.1
[20]
  fold change (FC): 1.4
[21]
  fold change (FC): 1.1
[22]
  fold change (FC): 1.4
[23]
  fold change (FC): 1.1
[24]
  fold change (FC): 1.6
[25]
  fold change (FC): 1.6
[26]
  fold change (FC): 1
[27]
  fold change (FC): 1.4
[28]
  fold change (FC): 1.8

## Nc1nc(=O)n([C@@H]2CS[C@H](CO)O2)cc1F [EMTRICITABINE]
[1]
  EC50: 1.6 µM
[2]
  EC50: > 100 µM
[3]
  EC50: > 100 µM
[4]
  EC50: 30 µM
[5]
  EC50: 19 µM
[6]
  EC50: > 100 µM
[7]
  EC50: 2.1 µM
[8]
  EC50: > 100 µM
[9]
  EC50: 35 µM
[10]
  EC50: > 100 µM
[11]
  EC50: 2.6 µM
[12]
  EC50: 3.4 µM
[13]
  fold change (FC): 5
[14]
  fold change (FC): 6.9
[15]
  fold change (FC): >88
[16]
  fold change (FC): 26
[17]
  fold change (FC): >88
[18]
  fold change (FC): 11
[19]
  fold change (FC): 2.3
[20]
  fold change (FC): >88
[21]
  fold change (FC): 2.7
[22]
  fold change (FC): 3.7
[23]
  fold change (FC): 1.9
[24]
  fold change (FC): >88
[25]
  fold change (FC): >88
[26]
  fold change (FC): 2.3
[27]
  fold change (FC): 3
[28]
  fold change (FC): >88

## Nc1ccn([C@@H]2CS[C@H](CO)O2)c(=O)n1 [LAMIVUDINE]
[1]
  EC50: 4.4 µM
[2]
  EC50: > 300 µM
[3]
  EC50: > 300 µM
[4]
  EC50: 46 µM
[5]
  EC50: 71 µM
[6]
  EC50: > 300 µM
[7]
  EC50: 7 µM
[8]
  EC50: > 300 µM
[9]
  EC50: 90 µM
[10]
  EC50: > 300 µM
[11]
  EC50: 6.1 µM
[12]
  EC50: 11 µM
[13]
  fold change (FC): 3.7
[14]
  fold change (FC): 5.1
[15]
  fold change (FC): >80
[16]
  fold change (FC): 12
[17]
  fold change (FC): >80
[18]
  fold change (FC): 12
[19]
  fold change (FC): 1.6
[20]
  fold change (FC): >80
[21]
  fold change (FC): 2
[22]
  fold change (FC): 2.7
[23]
  fold change (FC): 1.6
[24]
  fold change (FC): >80
[25]
  fold change (FC): >80
[26]
  fold change (FC): 1.9
[27]
  fold change (FC): 2.9
[28]
  fold change (FC): >80
